Measurements of several laboratories.
Protocols differ between the studies behind these lines.
Target: Cyclin-dependent kinase-like 5 (CDKL5, Homo sapiens, UniProt O76039)
Sequence (O76039 1-960, as in one of the studies): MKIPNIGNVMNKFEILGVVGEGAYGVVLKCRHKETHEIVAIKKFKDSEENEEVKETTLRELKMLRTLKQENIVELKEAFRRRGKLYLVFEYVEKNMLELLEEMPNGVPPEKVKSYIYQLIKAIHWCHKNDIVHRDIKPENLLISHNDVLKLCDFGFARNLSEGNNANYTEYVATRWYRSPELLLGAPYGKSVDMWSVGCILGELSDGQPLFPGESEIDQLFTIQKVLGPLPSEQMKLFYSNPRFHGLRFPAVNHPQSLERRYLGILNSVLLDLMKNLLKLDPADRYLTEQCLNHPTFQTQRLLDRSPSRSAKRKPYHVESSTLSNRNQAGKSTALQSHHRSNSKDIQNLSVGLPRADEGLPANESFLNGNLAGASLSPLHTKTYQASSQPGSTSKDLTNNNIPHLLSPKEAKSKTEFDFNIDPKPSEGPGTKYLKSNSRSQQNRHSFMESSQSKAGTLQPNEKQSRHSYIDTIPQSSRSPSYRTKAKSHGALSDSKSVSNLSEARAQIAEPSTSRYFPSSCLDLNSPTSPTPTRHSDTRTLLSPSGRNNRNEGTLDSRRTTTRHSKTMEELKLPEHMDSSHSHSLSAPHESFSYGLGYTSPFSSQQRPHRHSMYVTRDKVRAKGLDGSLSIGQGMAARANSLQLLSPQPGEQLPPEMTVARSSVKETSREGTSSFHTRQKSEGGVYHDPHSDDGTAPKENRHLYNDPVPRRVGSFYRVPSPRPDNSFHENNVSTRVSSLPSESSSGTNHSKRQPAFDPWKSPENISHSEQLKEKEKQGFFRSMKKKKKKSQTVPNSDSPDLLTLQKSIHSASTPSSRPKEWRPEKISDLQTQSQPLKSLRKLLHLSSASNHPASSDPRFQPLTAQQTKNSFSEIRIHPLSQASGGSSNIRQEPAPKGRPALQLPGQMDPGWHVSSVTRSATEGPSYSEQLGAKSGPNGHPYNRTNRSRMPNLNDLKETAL

| SMILES | effect on | technique | concentration | remaining binding |
| --- | --- | --- | --- | --- |
| O=C(NCCCN1CCOCC1)c1ccc(Nc2ncc(Cl)c(-c3ccc(Cl)s3)n2)cc1 | binding | competition with immobilised ligand | 1 µM | 26% |
| CC(=O)Nc1c(C(C)=O)c(=O)n(C)c2nc(-c3ccc(Cl)cc3Cl)c(-c3ccc(Cl)cc3)cc12 | cell-free assay | competition with immobilised ligand | 1 µM | 100% |
| CC1CCCN1c1nccc(-c2cnn3ncccc23)n1 (stereo not drawn) | binding |  | 1 µM | 100% |
| COc1ncc2cc3ccccc3nc2c1C#N | binding | competition with immobilised ligand | 5 µM | 90% |
| O=C(c1ccc(Nc2nccc(-c3cc4ccccc4s3)n2)cc1)N1CCC(N2CCCC2)CC1 | binding | competition with immobilised ligand | 1 µM | 91% |
| Cc1nccc(COC(=O)N2C[C@@H]3[C@@H](CNC(=O)c4ccc5[nH]nnc5c4)[C@@H]3C2)n1 | cell-free assay | competition with immobilised ligand | 1 µM | 87% |
| CNC(=O)[C@@H]1CC[C@@H](n2c(-c3ccc4cnccc4c3)nc3ccc(C(=O)NCc4cccc(C(N)=O)c4)cc32)C1 | binding | competition with immobilised ligand | 1 µM | 100% |
| CCS(=O)(=O)c1cc2cc(C[C@](O)(CC(C)(C)c3ccc(F)cc3C(N)=O)C(F)(F)F)[nH]c2cn1 | cell-free assay | competition with immobilised ligand | 1 µM | 100% |
| C=CC(=O)N1CCC(C(=O)NCC(=O)N2CCN(c3nc(-c4cnc(N)nc4C(F)F)nc(N4CCOCC4)n3)CC2)CC1 | binding | competition with immobilised ligand | 1 µM | 100% |
| Cc1cnc(Nc2ccc(C(=O)N3CCC(N4CCCC4)CC3)cc2)nc1-c1cc2ccccc2s1 | binding | competition with immobilised ligand | 1 µM | 69% |
| CCCCN(CCCC)C(=O)CN1C[C@H](c2cc(OC)c3c(c2)OCO3)[C@@H](C(=O)O)[C@@H]1CC(C)(C)CCC | cell-free assay | competition with immobilised ligand | 1 µM | 71.4% |
| CN(C)c1nccc(-c2cnn3ncccc23)n1 | binding |  | 1 µM | 100% |
| COc1cnc(Nc2cccc(S(N)(=O)=O)c2)nc1N1CCN(c2ccccc2)C(=O)C1 | binding | competition with immobilised ligand | 1 µM | 100% |
| N[C@@H]1CCN(c2nccc(-c3cnn4ncccc34)n2)C1 | binding |  | 1 µM | 100% |
| O=C(NCc1ncc(C(F)(F)F)cc1Cl)c1ccc2c(c1)C1(CCS(=O)(=O)CC1)[C@H](C1CC1)N2S(=O)(=O)c1ccc(F)cc1 | cell-free assay | competition with immobilised ligand | 1 µM | 78% |
| C[C@@H]1CCN(c2nccc(-c3cnn4ncccc34)n2)C1 | binding |  | 1 µM | 86% |
| c1cncc(-c2cccc(Nc3nccc(NC4CCCCC4)n3)c2)c1 | binding | competition with immobilised ligand | 10 µM | 38% |
| COc1ccnn2ncc(-c3ccnc(N(C)C)n3)c12 | binding |  | 1 µM | 86% |
| O=C(NCC1CCOCC1)c1n[nH]cc1NC(=O)c1c(F)cccc1F | binding | competition with immobilised ligand | 1 µM | 30% |
| CN(CCCC(F)(F)F)c1nccc(-c2cnn3ncccc23)n1 | binding |  | 1 µM | 100% |
| C[C@@H](c1cccc(C#N)c1)n1cc(Cl)cc(C(N)=O)c1=N | binding | competition with immobilised ligand | 1 µM | 89% |
